We go through one molecule from ChEMBL document CHEMBL2429803, “Animal toxicity of hairpin pyrrole-imidazole polyamides varies with the turn unit” (J Med Chem, 2013).

The test system of data set [1] is Mus musculus. Description: Acute toxicity in C57BL/6J mouse assessed as lesions in GI tract at 1 to 10 mg/kg, sc after 9 days. The following applies: in vivo, 216 h. In kind it is organism-based, Gastrointestinal tract. Also noted: dose 1-10 mg/kg, route subcutaneous. In outline: (§1)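 Male C57BL/6J mice, 8 weeks old, received a single sc dose (1, 3 or 10 mg/kg in 25% DMSO/saline, n = 4 per group) and were sacrificed after 9 days. Two representative animals per group were fixed in 10% formalin. Cecum, duodenum, heart, ileum, kidney, liver, lung, pancreas, spleen and stomach were examined blind by a veterinary pathologist and lesions graded mild, moderate or severe.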

The test system of data set [2] is Mus musculus. Description: Acute toxicity in C57BL/6J mouse assessed as lesions in heart at 1 to 10 mg/kg, sc after 9 days. Format: organism-based. Details: dose 1-10 mg/kg, route subcutaneous. The following applies: in vivo, 216 h. In outline: as §1
For data set [3], the system named is Mus musculus. The data set can be described thus: Acute toxicity in C57BL/6J mouse assessed as lesions in stomach at 1 to 10 mg/kg, sc after 9 days. Format: organism-based. Details: dose 1-10 mg/kg, route subcutaneous. The following applies: in vivo, 216 h. In outline:
as §1

The test system of data set [4] is Mus musculus. The data set can be described thus: Toxicity in C57BL/6J mouse assessed as epithelial necrosis and apoptosis in kidney at 1 mg/kg, sc administered every 3 days for a cycle of 3 injections measured 2 days post last injection. To be noted: in vivo, 48 h. Format: organism-based. Details: dose 1 mg/kg, route subcutaneous. In a few lines: (§2)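 Male C57BL/6J mice, 8 weeks old, given 1 mg/kg sc every 3 days for three injections and sacrificed 2 days after the last one. Two mice per group fixed in 10% formalin. A veterinary pathologist, blinded, examined cecum, duodenum, heart, ileum, kidney, liver, lung, pancreas, spleen and stomach. Lesions graded mild, moderate or severe.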

The nature of data set [5]: Metabolic stability in human liver microsomes after 1 hr by LC/MS/MS analysis. Format: ADME, Microsome. To be noted: read-out: Stability. In a few lines:
(§3)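 Compound incubated at 37 °C for 60 min with 1 mg/mL human or mouse liver microsomes in 100 mM KH2PO4, 3 mM MgCl2, pH 7.4, with 2 mM NADPH or without it. Stopped with ice-cold methanol, then precipitate removed. Analyzed by LC/MS/MS as % remaining versus time zero. Duplicates.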

The subject of data set [6] is Mus musculus. The data set can be described thus: Toxicity in C57BL/6J mouse assessed as weight loss at 1 mg/kg, sc administered every 3 days for a cycle of 3 injections. In kind it is organism-based. Also noted: dose 1 mg/kg, route subcutaneous. To be noted: in vivo, 72 h. In outline: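 8-week-old male C57BL/6J mice, acclimated 3 days, groups of three, dosed sc in 25% DMSO/saline vehicle once every 3 days, sacrificed 2 days after the last injection. Body weight recorded on injection days and at end point; humane end point set at visible duress or >15% loss of original body weight.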

Data set [7] has as its system Mus musculus. Description: Acute toxicity in C57BL/6J mouse assessed as diffuse hepatocellular necrosis and apoptosis at 10 mg/kg, sc after 9 days. In kind it is organism-based. Also noted: dose 10 mg/kg, route subcutaneous. To be noted: in vivo, 216 h. In a few lines: as §1
Data set [8] concerns Mus musculus. Description: Toxicity in C57BL/6J mouse assessed as mild tubular attenuation in kidney at 1 mg/kg, sc administered every 3 days for a cycle of 3 injections measured 2 days post last injection. Details: dose 1 mg/kg, route subcutaneous. The following applies: in vivo, 48 h. Format: organism-based. In a few lines: as §2
A short description of data set [9]: Metabolic stability in human liver microsomes after 1 hr by LC/MS/MS analysis in presence of NADPH. In kind it is ADME, Microsome. To be noted: read-out: Stability. In a few lines: as §3
Data set [10] deals with Mus musculus. The data set can be described thus: Acute toxicity in C57BL/6J mouse assessed as lesions in lungs at 1 to 10 mg/kg, sc after 9 days. Format: organism-based. Details: dose 1-10 mg/kg, route subcutaneous. The following applies: in vivo, 216 h. In outline:
as §1

In data set [11] the test system is Mus musculus. Description: Toxicity in C57BL/6J mouse assessed as mild multifocal hepatocellular necrosis and apoptosis in liver at 1 mg/kg, sc administered every 3 days for a cycle of 3 injections measured 2 days post last injection. Format: organism-based. Details: dose 1 mg/kg, route subcutaneous. The following applies: in vivo, 48 h. In a few lines:
as §2

Data set [12] has as its system Mus musculus. Description: Acute toxicity in C57BL/6J mouse assessed as weight loss at 10 mg/kg, sc after 9 days. Format: organism-based. Also noted: dose 10 mg/kg, route subcutaneous. To be noted: in vivo, 216 h. In outline: (§4)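 Male C57BL/6J mice, 8 weeks old, were acclimated 3 days and then given a single sc injection of 1, 3 or 10 mg/kg in 25% DMSO/saline vehicle (up to 200 μL), n = 4 per group. Weight, behaviour and appearance were monitored daily for 9 days before sacrifice. The humane end point was visible duress or weight loss over 15% of the original.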

The test system of data set [13] is Mus musculus. Description: Acute toxicity in C57BL/6J mouse assessed as moderate atypical tubular regeneration in kidney at 3 mg/kg, sc after 9 days. Format: organism-based. Also noted: dose 3 mg/kg, route subcutaneous. The following applies: in vivo, 216 h. In a few lines:
as §1

Data set [14] concerns Mus musculus. Description: Acute toxicity in C57BL/6J mouse assessed as diffuse hepatocellular necrosis and apoptosis at 10 mg/kg, sc after 9 days. To be noted: in vivo, 216 h.
A short description of data set [15]: Metabolic stability in mouse liver microsomes after 1 hr by LC/MS/MS analysis. In kind it is ADME, Microsome. To be noted: read-out: Stability. In outline:
as §3
On the technique in general: Liver microsomes are vesicles of endoplasmic reticulum, rich in cytochrome P450 enzymes.

The subject of data set [16] is Mus musculus. The data set can be described thus: Toxicity in C57BL/6J mouse assessed as karyomegaly in kidney at 1 mg/kg, sc administered every 3 days for a cycle of 3 injections measured 2 days post last injection. In kind it is organism-based. Details: dose 1 mg/kg, route subcutaneous. To be noted: in vivo, 48 h. In outline: as §2
Data set [17] concerns Mus musculus. Description: Acute toxicity in C57BL/6J mouse assessed as acute morbidity at 10 mg/kg, sc after 9 days. In kind it is organism-based. Details: dose 10 mg/kg, route subcutaneous. To be noted: in vivo, 216 h. In a few lines:
as §4

Data set [18] has as its system Mus musculus. Description: Acute toxicity in C57BL/6J mouse assessed as tubular epithelial necrosis and apoptosis in kidney at 3 mg/kg, sc after 9 days. Also noted: dose 3 mg/kg, route subcutaneous. To be noted: in vivo, 216 h. In kind it is organism-based. In a few lines: as §1
The subject of data set [19] is Mus musculus. Description: Acute toxicity in C57BL/6J mouse assessed as lesions in pancreas at 1 to 10 mg/kg, sc after 9 days. In kind it is organism-based. To be noted: in vivo, 216 h. Also noted: dose 1-10 mg/kg, route subcutaneous. In a few lines: as §1
Data set [20] relates to Mus musculus. Description: Acute toxicity in C57BL/6J mouse assessed as mild lymphoid apoptosis in white pulp of spleen at 10 mg/kg, sc after 9 days. Format: organism-based. Details: dose 10 mg/kg, route subcutaneous. To be noted: in vivo, 216 h. In a few lines: as §1
Data set [21] is described as follows: Metabolic stability in mouse liver microsomes after 1 hr by LC/MS/MS analysis in presence of NADPH. The following applies: read-out: Stability. In kind it is ADME, Microsome. In a few lines:
as §3

Data set [22] relates to Mus musculus. The data set can be described thus: Toxicity in C57BL/6J mouse assessed as morbidity at 1 mg/kg, sc administered every 3 days for a cycle of 3 injections. Format: organism-based. Also noted: dose 1 mg/kg, route subcutaneous. The following applies: in vivo, 72 h. In outline: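 Male C57BL/6J mice, 3 per group, given 1 mg/kg sc every 3 days. Weight recorded on injection days. Watched for signs of duress. Humane end point was visible duress or weight loss over 15% of starting body weight.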

With `CN(CCCNC(=O)c1cccc(C(=O)O)c1)CCCNC(=O)c1cc(NC(=O)c2cc(NC(=O)c3cc(NC(=O)c4nc(NC(=O)C[C@@H](N)CNC(=O)c5cc(NC(=O)c6cc(NC(=O)c7cc(NC(=O)c8nccn8C)cn7C)cn6C)cn5C)cn4C)cn3C)cn2C)cn1C`, the Activity result in data set [1] is on record as “Non-toxic”; in [2], “Non-toxic”; in [3], “Non-toxic”; in data set [4], “Toxic”; in data set [6] it was “Non-toxic”; in data set [7], “Toxic”. For the same molecule, the Activity entry in data set [8] is “Toxic”; in data set [10], “Non-toxic”; in data set [11], “Toxic”; in [12], “Toxic”; in data set [13] it was “Toxic”; in [14], “Toxic”. Also, the Activity entry in data set [16] was “Toxic”; in data set [17], “Toxic”; in data set [18] it was “Toxic”; in data set [19], “Non-toxic”; in [20], “Toxic”; in data set [22] it was “Non-toxic”. Besides, the remaining at 1 h in [5], in data set [9], in [15] and in data set [21] was more than 90% throughout.
